# Measurements reported in ChEMBL document CHEMBL1121633, “Neuroleptic 4-aryltetrahydropyrrolo[3,4-b]indoles” (1980).
# Columns and labels:
# Rattus norvegicus [1] = experiment: Antipsychotic activity was assessed by ability to antagonize the stereotypy induced in rats by d-amphetamine (5 mg / kg, ip) after 1 h; Range is 3.2-5.6; format: functional
# Outline: (§1)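 Rats were housed singly in covered plastic compartments and briefly acclimated. Groups of five received compound ip at doses spaced 0.5 log unit (e.g., 1, 3.2, 10, 32 mg/kg). d-Amphetamine sulfate 5 mg/kg ip was given 1, 5 or 24 h later. One hour after each challenge, at peak amphetamine effect, each rat's most characteristic behavior was rated on a six-point scale.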
# Rattus norvegicus [2] = experiment: Antipsychotic activity was assessed by ability to antagonize the stereotypy induced in rats by d-amphetamine (5 mg / kg, ip) after 5 h; format: functional; outline: as §1
# Rattus norvegicus [3] = experiment: Antipsychotic activity was assessed by ability to antagonize the stereotypy induced in rats by d-amphetamine (5 mg / kg, ip) after 1 h; Range is 3.2-10
# Rattus norvegicus [4] = experiment: Antipsychotic activity was assessed by ability to antagonize the stereotypy induced in rats by d-amphetamine (5 mg / kg, ip) after 24 h; format: functional; outline: as §1
# Rattus norvegicus [5] = experiment: Antipsychotic activity was assessed by ability to antagonize the stereotypy induced in rats by d-amphetamine (5 mg / kg, ip) after 1 h; format: functional; outline: as §1
# Rattus norvegicus [6] = experiment: Antipsychotic activity was assessed by ability to antagonize the stereotypy induced in rats by d-amphetamine (5 mg / kg, ip) after 5 h; Range is 10-32; format: functional; outline: as §1
# Rattus norvegicus [7] = experiment: Antipsychotic activity was assessed by ability to antagonize the stereotypy induced in rats by d-amphetamine (5 mg / kg, ip) after 1 h; Range is 1.0-3.2; format: functional; outline: as §1
# Rattus norvegicus [8] = experiment: Antipsychotic activity was assessed by ability to antagonize the stereotypy induced in rats by d-amphetamine (5 mg / kg, ip) after 24 h; Range is 3.2-10; format: functional; outline: as §1
# Rattus norvegicus [9] = experiment: Antipsychotic activity was assessed by ability to antagonize the stereotypy induced in rats by d-amphetamine (5 mg / kg, ip) after 5 h; Range is 1.0-3.2; format: functional; outline: as §1
# Rattus norvegicus [10] = experiment: Antipsychotic activity was assessed by ability to antagonize the stereotypy induced in rats by d-amphetamine (5 mg/kg, ip) after 5 h; format: functional; outline: as §1
# Rattus norvegicus [11] = experiment: Antipsychotic activity was assessed by ability to antagonize the stereotypy induced in rats by d-amphetamine (5 mg/kg, ip) after 1 h; format: functional; outline: as §1
# Rattus norvegicus [12] = experiment: Antipsychotic activity was assessed by ability to antagonize the stereotypy induced in rats by d-amphetamine (5 mg/kg, ip) after 24 h; format: functional; outline: as §1
# Rattus norvegicus [13] = experiment: Antipsychotic activity was assessed by ability to antagonize the stereotypy induced in rats by d-amphetamine (5 mg/kg, ip) after 5 h; Range is 3.2-10; format: functional; outline: as §1
# Rattus norvegicus [14] = experiment: Antipsychotic activity was assessed by ability to antagonize the stereotypy induced in rats by d-amphetamine (5 mg/kg, ip) after 1 h; Range is 3.2-10; format: functional; outline: as §1
# Rattus norvegicus [15] = experiment: Antipsychotic activity was assessed by ability to antagonize the stereotypy induced in rats by d-amphetamine (5 mg / kg, ip) after 5 h; Range is 0.1-0.32; format: functional; outline: as §1
# Rattus norvegicus [16] = experiment: Antipsychotic activity was assessed by ability to antagonize the stereotypy induced in rats by d-amphetamine (5 mg / kg, ip) after 24 h; Range is 1.0-3.2; format: functional; outline: as §1
# Rattus norvegicus [17] = experiment: Antipsychotic activity was assessed by ability to antagonize the stereotypy induced in rats by d-amphetamine (5 mg / kg, ip) after 1 h; Range is 0.1-0.32; format: functional; outline: as §1
# Rattus norvegicus [18] = experiment: Antipsychotic activity was assessed by ability to antagonize the stereotypy induced in rats by d-amphetamine (5 mg/kg, ip) after 1 h; Range is 10-32; format: functional; outline: as §1
compound,measurement,setting,value
CN1Cc2c(n(-c3ccc(F)cc3)c3ccc(F)cc23)C1.Cl,ED50,Rattus norvegicus [1],3.2 mg/kg
same,ED50,Rattus norvegicus [2],> 10 mg/kg
CN(C)CCCN1c2ccccc2Sc2ccc(Cl)cc21 [CHLORPROMAZINE],ED50,Rattus norvegicus [3],3.2 mg/kg
same,ED50,Rattus norvegicus [2],17.8 mg/kg
same,ED50,Rattus norvegicus [4],56 mg/kg
Cl.Fc1ccc(-n2c3c(c4cc(F)ccc42)CN(Cc2ccccc2)C3)cc1,ED50,Rattus norvegicus [2],> 32 mg/kg
same,ED50,Rattus norvegicus [5],> 32 mg/kg
Cl.OC(CCCCN1Cc2c(n(-c3ccc(F)cc3)c3ccc(F)cc23)C1)c1ccc(F)cc1 (stereo unspecified),ED50,Rattus norvegicus [6],10 mg/kg
same,ED50,Rattus norvegicus [5],> 32 mg/kg
Cl.Fc1ccc(-n2c3c(c4cc(F)ccc42)CN(CCc2ccccc2)C3)cc1,ED50,Rattus norvegicus [2],> 32 mg/kg
same,ED50,Rattus norvegicus [5],> 32 mg/kg
Cl.OC(CCCN1Cc2c(n(-c3ccc(F)cc3)c3ccc(F)cc23)C1)c1ccc(F)cc1 (stereo unspecified),ED50,Rattus norvegicus [7],1 mg/kg
same,ED50,Rattus norvegicus [8],3.2 mg/kg
same,ED50,Rattus norvegicus [9],1 mg/kg
Cl.Fc1ccc(-n2c3c(c4cc(F)ccc42)CNC3)cc1,ED50,Rattus norvegicus [10],> 32 mg/kg
same,ED50,Rattus norvegicus [11],> 32 mg/kg
same,ED50,Rattus norvegicus [12],32 mg/kg
Cl.O=C(CCCCN1Cc2c(n(-c3ccc(F)cc3)c3ccc(F)cc23)C1)c1ccc(F)cc1,ED50,Rattus norvegicus [2],> 32 mg/kg
same,ED50,Rattus norvegicus [5],32 mg/kg
CCCN1Cc2c(n(-c3ccc(F)cc3)c3ccc(F)cc23)C1.I,ED50,Rattus norvegicus [2],> 32 mg/kg
same,ED50,Rattus norvegicus [5],> 32 mg/kg
Cl.O=C(CCCN1Cc2c(n(-c3ccc(F)cc3)c3ccc(F)cc23)C1)c1ccc(F)cc1,ED50,Rattus norvegicus [13],3.2 mg/kg
same,ED50,Rattus norvegicus [12],> 10 mg/kg
same,ED50,Rattus norvegicus [14],3.2 mg/kg
CCOC(=O)N1Cc2[nH]c3ccc(F)cc3c2C1.Cl,ED50,Rattus norvegicus [2],> 32 mg/kg
same,ED50,Rattus norvegicus [5],> 32 mg/kg
CCOC(=O)N1Cc2c(n(-c3ccc(F)cc3)c3ccc(F)cc23)C1,ED50,Rattus norvegicus [10],> 32 mg/kg
same,ED50,Rattus norvegicus [11],> 32 mg/kg
Cl.OC(CCCN1CCc2c(c3cc(F)ccc3n2-c2ccc(F)cc2)C1)c1ccc(F)cc1 (stereo unspecified),ED50,Rattus norvegicus [15],0.1 mg/kg
same,ED50,Rattus norvegicus [16],1 mg/kg
same,ED50,Rattus norvegicus [17],0.1 mg/kg
Cl.O=C(CCCN1Cc2c(n(-c3ccc(F)cc3)c3ccc(F)cc23)C1)c1ccccc1,ED50,Rattus norvegicus [2],> 32 mg/kg
same,ED50,Rattus norvegicus [5],> 32 mg/kg
Cl.OC(CCCN1Cc2c(n(-c3ccc(F)cc3)c3ccc(F)cc23)C1)c1ccccc1 (stereo unspecified),ED50,Rattus norvegicus [10],> 10 mg/kg
same,ED50,Rattus norvegicus [18],10 mg/kg
same,ED50,Rattus norvegicus [12],> 32 mg/kg
